In ChEMBL document CHEMBL4715912, “Discovery of a novel series of indolinylpyrimidine-based GPR119 agonists: Elimination of ether-a-go-go-related gene liability using a hydrogen bond acceptor-focused approach” (Bioorg Med Chem, 2021):

How the values were obtained:
Rattus norvegicus = experiment: Antidiabetic activity in po dosed N-STZ 1.5 rat assessed as reduction in GHB level for 4 weeks; type: functional, organism-based; conditions: dose 1-3 mg/kg
Procedure, shortened: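 Male N-STZ-1.5 rats kept under time-restricted feeding, treated for 4 weeks; GHb measured before and after treatment and expressed also as percentage change.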

[1] = target: T1, Glucose-dependent insulinotropic receptor (Rattus norvegicus, UniProt Q7TQN8); experiment: Agonist activity at rat GPR119 expressed in CHO cells co-expressing cyclic AMP response element incubated for 2 hrs by steady-glo luciferase assay; type: cell-based
T1 sequence (Q7TQN8 whole entry): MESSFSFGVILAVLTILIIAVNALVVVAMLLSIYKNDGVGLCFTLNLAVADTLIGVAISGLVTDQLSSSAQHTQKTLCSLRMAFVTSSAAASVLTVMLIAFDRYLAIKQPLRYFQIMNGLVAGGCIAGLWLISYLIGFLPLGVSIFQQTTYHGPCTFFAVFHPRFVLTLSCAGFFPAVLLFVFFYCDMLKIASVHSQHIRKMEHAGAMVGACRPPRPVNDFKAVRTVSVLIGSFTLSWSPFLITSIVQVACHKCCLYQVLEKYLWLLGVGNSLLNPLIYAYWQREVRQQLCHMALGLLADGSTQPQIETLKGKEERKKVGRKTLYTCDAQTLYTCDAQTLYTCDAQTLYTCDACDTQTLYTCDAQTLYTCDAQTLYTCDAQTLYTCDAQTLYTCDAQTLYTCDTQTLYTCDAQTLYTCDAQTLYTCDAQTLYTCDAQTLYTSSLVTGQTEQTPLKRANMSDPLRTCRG
Procedure, shortened: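 Rat GPR119-expressing cells, cAMP-induced luciferase read with Steady-Glo after 2 h compound exposure in MEM α/HEPES/BSA buffer. Activity scaled between vehicle and a 10 µM reference agonist; EC50 mean of n = 2.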

[2] = Total clearance in rat at 0.1 mg/kg, iv by LC/MS/MS analysis; type: ADME, organism-based; conditions: in vivo
Procedure, shortened: (§1)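 Cassette intravenous dosing at 0.1 mg/kg to non-fasted animals. Plasma taken from blood samples, deproteinized and centrifuged, and compound levels in supernatant quantified by LC/MS/MS.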

[3] = AUC in rat at 1 mg/kg, po by LC/MS/MS analysis; type: ADME, organism-based; set-up: dose 1 mg/kg; conditions: in vivo
Procedure, shortened: (§2)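 Cassette dosing, given by mouth at 1 mg/kg in 0.5% methylcellulose aqueous solution, with intravenous arm at 0.1 mg/kg, to non-fasted animals. Blood collected after dosing, plasma deproteinized and centrifuged, compound measured by LC/MS/MS.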

[4] = Partition coefficient, logD between 1-octanol and pH 7.4 aqueous buffer by chromatographic analysis; type: physicochemical; conditions: 1-octanol/pH 7.4 aqueous buffer
Procedure, shortened: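 LogD at pH 7.4, octanol/aqueous buffer partition, estimated by a chromatographic method adapted from a published procedure.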

[5] = Volume of distribution at steady state in rat at 0.1 mg/kg, iv by LC/MS/MS analysis; type: ADME, organism-based; conditions: in vivo, read-out: Vdss; procedure, shortened: as §1
[6] = Oral bioavailability in rat at 1 mg/kg by LC/MS/MS analysis; type: ADME, organism-based; conditions: in vivo; procedure, shortened: as §2
[7] = Intrinsic clearance in rat liver microsomes at 1 uM measured after 15 to 30 mins in presence of NADPH generating system by LC/MS/MS analysis; type: ADME, Microsome; conditions: time 15-30 min, read-out: CLH
Procedure, shortened: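 Human or rat liver microsomes at 0.2 mg/mL protein in 50 mM potassium phosphate pH 7.4 with 1 µM compound; reaction started with NADPH-generating system (5 mM MgCl2, 5 mM glucose-6-phosphate, 0.5 mM β-NADP+, 1.5 units/mL G6PDH). Stopped with acetonitrile at 15 and 30 min, parent by LC/MS/MS; rate from concentration–time slope, expressed as µL/min/mg.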

## CC(C)c1noc(N2CCC(Oc3cc(N4CCc5cc(N6CCC[C@H](O)C6=O)ccc54)ncn3)CC2)n1
Rattus norvegicus
  Activity: Dose-dependent effect
[1]
  EC50: 0.12 µM
[2]
  clearance: 2.47 mL/min/kg
[3]
  AUC: 1670 ng·h/mL
[4]
  logD: 3.3
[5]
  Vd: 0.332 L/kg
[6]
  bioavailability: 24%
[7]
  microsomal CLint at 1 µM: 1 µL/min/mg
